These results are taken from ChEMBL document CHEMBL1148222, “Chemical constituents of Glycosmis arborea: three new carbazole alkaloids and their biological activity” (J Nat Prod, 2004).

Bounds are passed on as bounds.

Common to all, as to format: cell-based
The subject of series [1] is Raji. As to the kind of experiment: Cytotoxicity against human Raji cells at 16 […] after 48 hrs by trypan blue staining method. Put shortly:
(§1)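 Raji cells grown to 10^6 cells/mL, then resuspended in RPMI 1640 with 10% FCS. Medium held 4 mM n-butyric acid, 32 pmol TPA (20 ng/mL in DMSO) and test compound in DMSO. Culture ran 48 h at 37 °C. Viable cells were counted by hemocytometer with Trypan Blue exclusion. At least 60% survival is required for a valid EBV-EA reading.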

For series [2], the system named is Raji. As to the kind of experiment: Inhibition of TPA-induced EBV-early antigen activation in human Raji cells at 32 […] after 48 hrs relative to control. Further details: scale not given: the % may be the effect or the level left. To be noted: human gammaherpesvirus 4. In short, it runs like this:
(§2)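 Raji cells at 10^6 cells/mL were resuspended in RPMI 1640 with 10% FCS. Induction used 4 mM n-butyric acid plus 32 pmol TPA (20 ng/mL), with test compound in DMSO at mol ratios of 10–1000 to TPA. Cells were held 48 h at 37 °C. EA-positive cells were counted blind, at least 500 cells per assay, and expressed as % of the TPA-only control (100%) ± SD.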

For series [3], the system named is Raji. As to the kind of experiment: Inhibition of TPA-induced EBV-early antigen activation in human Raji cells at 3.2 […] after 48 hrs relative to control. Further details: scale not given: the % may be the effect or the level left. To be noted: human gammaherpesvirus 4. Put shortly: as §2
Series [4] relates to Raji. As to the kind of experiment: Cytotoxicity against human Raji cells at 3.2 […] after 48 hrs by trypan blue staining method. In short, it runs like this:
as §1

In series [5] the test system is Raji. As to the kind of experiment: Cytotoxicity against human Raji cells at 32 […] after 48 hrs by trypan blue staining method. In short, it runs like this: as §1
The test system of series [6] is Raji. As to the kind of experiment: Inhibition of TPA-induced EBV-early antigen activation in human Raji cells at 0.32 […] after 48 hrs relative to control. Further details: scale not given: the % may be the effect or the level left. To be noted: human gammaherpesvirus 4. Put shortly:
as §2

Series [7] has as its system Raji. As to the kind of experiment: Cytotoxicity against human Raji cells at 0.32 […] after 48 hrs by trypan blue staining method. Put shortly:
as §1

In series [8] the test system is Raji. As to the kind of experiment: Inhibition of TPA-induced EBV-early antigen activation in human Raji cells at 16 […] after 48 hrs relative to control. Set-up: scale not given: the % may be the effect or the level left. The settings on record: human gammaherpesvirus 4. Put shortly: as §2

As to `COc1cc2c(c(O)c1OC)c(=O)c1ccccc1n2C` [ARBORININE], the Activity in the series on Raji [1] is above 80%; in the series on Raji [2] it was 2.7%; with Raji [3], 74.3%; in the series with Raji [4], above 80%; in the series with Raji [5], 60%; in the series on Raji [6], 95.6%. Moreover, the Activity in the series on Raji [7] was above 80%; with Raji [8], 39.6%.

Take `COc1ccc2[nH]c3cc(O)c(C)cc3c2c1CC=C(C)C` [GLYBOMINE B]: the Activity in the series with Raji [1] was above 80%; in the series on Raji [2], 15.3%; in the series with Raji [3] it was 68.7%; in the series with Raji [4] it was above 80%; in the series on Raji [5], 60%; in the series on Raji [6], 96.4%. Moreover, the Activity with Raji [7] is above 80%; with Raji [8], 46.7%.

Consider `CC1=C(/C=C/C(C)=C/C=C/C(C)=C/C=C/C=C(C)/C=C/C=C(C)/C=C/C2=C(C)CCCC2(C)C)C(C)(C)CCC1` [BETA CAROTENE], for which the Activity is above 80% in the series on Raji [1]; 9.1% in the series with Raji [2]; above 80% in the series on Raji [4]; 60% in the series on Raji [5]; 100% in the series with Raji [6]; above 80% in the series with Raji [7].

Consider `Cc1cc2c(cc1O)[nH]c1ccc3c(c12)C=CC(C)(C)O3` [GLYCOBORININE], for which the Activity in the series on Raji [1] is above 80%; with Raji [2], 17.4%; in the series with Raji [3], 73.7%; with Raji [4], above 80%; in the series with Raji [5], 60%; in the series with Raji [6] it was 100%. Moreover, the values for the Activity with Raji [7] and with Raji [8] were above 80% and 49.1%, respectively.

For `CC(C)=CCc1c(O)ccc2[nH]c3cc(O)c(C)cc3c12` [GLYBOMINE C], the Activity is above 80% with Raji [1]; 13.4% in the series on Raji [2]; 68.9% in the series on Raji [3]; above 80% with Raji [4]; 60% in the series on Raji [5]; 94.6% in the series with Raji [6]. For the same compound, the Activity in the series with Raji [7] was above 80%; in the series on Raji [8], 45.6%.

As for `Cn1c2ccccc2c(=O)c2ccoc21` [ISODICTAMNINE], the Activity is above 80% with Raji [1]; 18.4% in the series on Raji [2]; 72.2% in the series on Raji [3]; above 80% in the series with Raji [4]; 60% in the series on Raji [5]; 100% in the series with Raji [6]. For the same compound, the values for the Activity in the series with Raji [7] and with Raji [8] were above 80% and 40.3%, respectively.

As to `COc1cccc2c(=O)c3ccoc3n(C)c12`, the Activity with Raji [1] is above 80%; in the series on Raji [2] it was 19.9%; in the series on Raji [3], 79.5%; in the series on Raji [4], above 80%; in the series with Raji [5] it was 60%; in the series with Raji [6] it was 100%. Also, the Activity is above 80% with Raji [7] and 40.5% in the series with Raji [8].

For the compound `Cn1c(Cc2ccccc2)nc(=O)c2ccccc21` [ARBORINE], the Activity in the series with Raji [1] is above 80%; with Raji [2], 12.7%; with Raji [3], 75.6%; in the series with Raji [4], above 80%; in the series with Raji [5] it was 60%; in the series with Raji [6], 100%. Besides, the Activity with Raji [7] is above 80%; in the series on Raji [8] it was 40.4%.

For the compound `COc1c2ccoc2nc2c(OC)cccc12` [GAMMA-FAGARINE], the Activity in the series on Raji [1] was above 80%; with Raji [2], 15.4%; with Raji [3] it was 77.7%; in the series on Raji [4] it was above 80%; in the series on Raji [5] it was 60%; in the series with Raji [6], 100%. For the same compound, the Activity in the series on Raji [7] is above 80%; in the series with Raji [8] it was 38.2%.

On to `COc1ccc2[nH]c3cc(OC)c(C)cc3c2c1` [GLYCOZOLIDINE], for which the Activity with Raji [1] is above 80%; in the series with Raji [2], 24.3%; in the series with Raji [3], 76%; with Raji [4], above 80%; with Raji [5], 60%; in the series with Raji [6], 100%. Moreover, the Activity was above 80% with Raji [7] and 51.3% in the series with Raji [8].
